The source of these data is ChEMBL document CHEMBL4422684, “Identification of novel lysine demethylase 5-selective inhibitors by inhibitor-based fragment merging strategy” (Bioorg Med Chem, 2019).

Activity calls are given as the source filed them. No cut-off for these calls is given here.

What is called inhibition is the percentage by which the read-out fell short of the control. What is called IC50 is the concentration needed to halve the response being measured.

Assay [1] has as its target Lysine-specific demethylase 6B (Homo sapiens, UniProt O15054). Description: Inhibition of human C-terminal FLAG-tagged KDM6B (1043 to end residues) expressed in baculovirus infected Sf9 insect cells at 25 uM using H3(21-44)-K27(Me3)-GK(Biotin)/2-OG as substrate measured after 1 hr by Alphalisa assay relative to control. An outline of the steps: (§1)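 AlphaLISA demethylase assay in 50 mM HEPES pH 7.5, 0.1% BSA, 0.01% Tween 20 with DMSO. Enzyme and inhibitor combined, then peptide plus 2-OG (50 µM), Fe(II) (5 µM) and ascorbate (100 µM) in the added mix; 1 h at room temperature with shaking.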
For orientation: In Alpha technology, singlet oxygen from a donor bead excites a nearby acceptor bead.

The target of assay [2] is Histone lysine demethylase PHF8 (Homo sapiens, UniProt Q9UPP1). Nature of the assay: Inhibition of human N-terminal FLAG-tagged KDM7B (2 to 525 residues) expressed in baculovirus infected Sf9 insect cells at 25 uM using H3(1-21)K9(Me2)-GGK(Biotin)/2-OG as substrate measured after 1 hr by Alphalisa assay relative to control. In outline:
as §1

In assay [3] the test system is A549. Nature of the assay: Inhibition of KDM6 in human A549 cells assessed as increase in […] levels up to 25 uM after 48 hrs by Western blot analysis. The class given is cell-based. An outline of the steps: (§2)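 A549 cells (5 × 10^5 per 2 mL well, RPMI1640 with 10% heat-inactivated FBS) exposed 48 h to compounds at 1, 5 or 25 µM. SDS lysates normalised by BCA, separated on 5-20% SDS-PAGE, blotted to PVDF, blocked in 5% milk/TBS-T, probed for H3K4me3, H3K9me3, H3K27me3 and total H3, detected by HRP chemiluminescence.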
(A western blot detects proteins with antibodies after separation by electrophoresis.)

Assay [4] has as its system A549. Nature of the assay: Inhibition of KDM4 in human A549 cells assessed as increase in H3K9me3 levels up to 25 uM after 48 hrs by Western blot analysis. The class given is cell-based. An outline of the steps: as §2
The target of assay [5] is T1, Lysine-specific demethylase 4A (Homo sapiens, UniProt O75164).
T1 sequence (O75164 whole entry): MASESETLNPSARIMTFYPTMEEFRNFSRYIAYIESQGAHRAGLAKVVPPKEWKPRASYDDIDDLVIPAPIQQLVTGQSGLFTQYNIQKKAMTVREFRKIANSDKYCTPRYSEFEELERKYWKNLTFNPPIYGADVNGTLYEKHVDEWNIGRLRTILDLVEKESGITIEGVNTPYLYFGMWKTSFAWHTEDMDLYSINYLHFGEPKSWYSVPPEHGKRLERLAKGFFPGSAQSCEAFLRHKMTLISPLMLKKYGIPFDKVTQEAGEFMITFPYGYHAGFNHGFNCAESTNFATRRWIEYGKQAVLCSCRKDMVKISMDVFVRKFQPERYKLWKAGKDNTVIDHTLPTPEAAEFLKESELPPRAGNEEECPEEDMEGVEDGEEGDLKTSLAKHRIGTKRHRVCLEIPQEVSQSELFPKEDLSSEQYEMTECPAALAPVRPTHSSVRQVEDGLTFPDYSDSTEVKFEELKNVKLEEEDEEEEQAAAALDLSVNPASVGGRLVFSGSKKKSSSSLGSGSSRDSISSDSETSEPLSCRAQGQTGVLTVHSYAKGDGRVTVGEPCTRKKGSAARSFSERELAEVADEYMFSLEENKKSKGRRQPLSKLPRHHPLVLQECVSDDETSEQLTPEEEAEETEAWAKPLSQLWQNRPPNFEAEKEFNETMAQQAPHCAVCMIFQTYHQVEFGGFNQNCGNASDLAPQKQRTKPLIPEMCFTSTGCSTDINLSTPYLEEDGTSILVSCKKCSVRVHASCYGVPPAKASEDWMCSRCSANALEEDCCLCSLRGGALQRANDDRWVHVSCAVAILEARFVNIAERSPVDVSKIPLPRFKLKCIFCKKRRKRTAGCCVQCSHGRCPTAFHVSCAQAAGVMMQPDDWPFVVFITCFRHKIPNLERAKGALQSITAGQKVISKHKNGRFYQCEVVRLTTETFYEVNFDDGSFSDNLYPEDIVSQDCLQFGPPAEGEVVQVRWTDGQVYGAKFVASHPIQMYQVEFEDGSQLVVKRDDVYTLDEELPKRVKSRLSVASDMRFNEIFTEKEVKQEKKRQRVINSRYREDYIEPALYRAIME
Nature of the assay: Inhibition of human N-terminal His-tagged KDM4A (1 to 350 residues) expressed in Escherichia coli using H3(21-44)-K36(Me3)-GK(Biotin)/2-OG as substrate measured after 1 hr by Alphalisa assay. An outline of the steps:
as §1

Chain of Histone lysine demethylase PHF8 (Q9UPP1 whole entry, the tested form may be a part): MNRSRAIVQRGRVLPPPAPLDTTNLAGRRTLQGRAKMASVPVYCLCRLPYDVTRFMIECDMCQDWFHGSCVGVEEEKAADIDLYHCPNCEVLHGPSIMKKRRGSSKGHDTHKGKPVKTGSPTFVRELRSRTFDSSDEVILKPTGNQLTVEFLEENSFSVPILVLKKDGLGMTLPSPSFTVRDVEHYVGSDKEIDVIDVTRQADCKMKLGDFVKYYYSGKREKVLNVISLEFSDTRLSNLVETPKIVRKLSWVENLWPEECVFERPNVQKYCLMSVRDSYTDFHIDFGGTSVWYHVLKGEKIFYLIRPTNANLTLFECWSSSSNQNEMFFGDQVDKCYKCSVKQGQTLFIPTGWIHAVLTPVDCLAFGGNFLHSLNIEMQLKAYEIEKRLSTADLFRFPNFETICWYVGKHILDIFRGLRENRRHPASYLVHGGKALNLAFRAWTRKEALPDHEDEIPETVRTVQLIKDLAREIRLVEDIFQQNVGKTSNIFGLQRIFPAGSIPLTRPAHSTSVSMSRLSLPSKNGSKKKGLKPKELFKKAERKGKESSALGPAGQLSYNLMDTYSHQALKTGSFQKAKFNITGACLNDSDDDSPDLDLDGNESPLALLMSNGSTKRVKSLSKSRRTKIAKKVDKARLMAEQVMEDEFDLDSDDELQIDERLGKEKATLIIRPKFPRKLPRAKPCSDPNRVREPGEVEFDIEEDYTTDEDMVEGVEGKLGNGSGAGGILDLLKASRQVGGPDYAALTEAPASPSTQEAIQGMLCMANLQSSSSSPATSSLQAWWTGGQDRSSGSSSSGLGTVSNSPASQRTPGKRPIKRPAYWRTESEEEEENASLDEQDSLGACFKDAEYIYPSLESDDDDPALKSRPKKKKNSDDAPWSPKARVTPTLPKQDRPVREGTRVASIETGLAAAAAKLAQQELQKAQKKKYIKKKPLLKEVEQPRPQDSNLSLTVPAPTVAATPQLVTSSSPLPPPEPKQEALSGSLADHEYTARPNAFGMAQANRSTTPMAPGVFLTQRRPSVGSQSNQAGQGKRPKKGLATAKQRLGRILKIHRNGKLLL
Chain of Lysine-specific demethylase 6B (O15054 whole entry): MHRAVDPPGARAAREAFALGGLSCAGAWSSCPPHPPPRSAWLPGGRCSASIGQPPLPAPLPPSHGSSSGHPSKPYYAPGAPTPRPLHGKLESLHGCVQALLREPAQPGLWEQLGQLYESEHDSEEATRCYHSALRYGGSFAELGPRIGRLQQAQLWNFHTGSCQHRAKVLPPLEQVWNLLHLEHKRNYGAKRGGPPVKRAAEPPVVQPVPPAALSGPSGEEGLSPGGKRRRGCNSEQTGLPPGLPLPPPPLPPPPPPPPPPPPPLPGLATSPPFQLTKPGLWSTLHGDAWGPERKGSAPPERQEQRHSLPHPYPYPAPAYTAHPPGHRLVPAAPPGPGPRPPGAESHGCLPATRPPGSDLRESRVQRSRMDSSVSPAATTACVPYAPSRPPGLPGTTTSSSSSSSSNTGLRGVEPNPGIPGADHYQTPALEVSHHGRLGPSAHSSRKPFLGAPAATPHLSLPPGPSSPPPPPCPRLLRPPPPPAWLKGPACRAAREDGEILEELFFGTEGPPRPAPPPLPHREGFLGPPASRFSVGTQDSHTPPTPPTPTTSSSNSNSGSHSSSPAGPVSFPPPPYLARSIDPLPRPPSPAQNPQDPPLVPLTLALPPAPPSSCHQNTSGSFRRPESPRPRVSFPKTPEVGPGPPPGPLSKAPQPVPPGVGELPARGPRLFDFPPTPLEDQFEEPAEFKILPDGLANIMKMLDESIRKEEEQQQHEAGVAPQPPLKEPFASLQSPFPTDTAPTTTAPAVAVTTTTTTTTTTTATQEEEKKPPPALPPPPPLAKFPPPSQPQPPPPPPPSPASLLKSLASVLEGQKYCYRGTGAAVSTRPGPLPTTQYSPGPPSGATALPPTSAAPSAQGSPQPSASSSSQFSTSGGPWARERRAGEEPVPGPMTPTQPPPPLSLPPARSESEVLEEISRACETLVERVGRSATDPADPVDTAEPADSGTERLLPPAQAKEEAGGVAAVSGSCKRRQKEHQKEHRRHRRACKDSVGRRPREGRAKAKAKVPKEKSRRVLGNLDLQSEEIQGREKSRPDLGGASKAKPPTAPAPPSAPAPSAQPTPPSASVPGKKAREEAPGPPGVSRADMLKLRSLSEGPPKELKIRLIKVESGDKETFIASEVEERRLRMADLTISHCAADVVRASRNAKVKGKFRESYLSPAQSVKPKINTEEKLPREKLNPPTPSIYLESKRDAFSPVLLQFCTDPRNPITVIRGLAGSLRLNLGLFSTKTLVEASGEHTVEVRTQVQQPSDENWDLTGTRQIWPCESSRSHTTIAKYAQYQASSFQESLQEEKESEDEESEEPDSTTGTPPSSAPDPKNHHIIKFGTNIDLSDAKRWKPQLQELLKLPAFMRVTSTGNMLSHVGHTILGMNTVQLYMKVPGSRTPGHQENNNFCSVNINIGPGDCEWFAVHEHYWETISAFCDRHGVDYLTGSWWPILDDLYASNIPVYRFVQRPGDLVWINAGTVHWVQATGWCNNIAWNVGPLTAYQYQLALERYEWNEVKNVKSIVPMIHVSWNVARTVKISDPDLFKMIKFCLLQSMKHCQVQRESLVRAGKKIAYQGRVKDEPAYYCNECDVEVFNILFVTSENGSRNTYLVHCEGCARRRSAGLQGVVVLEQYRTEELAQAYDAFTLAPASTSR

In assay [1], `CC(C)c1c(-c2ccccc2)[nH]c2c(C#N)cnn2c1=O` displayed an inhibition of 69.1%.
In assay [2], `CCCCCCN(C)CCc1ccc(-c2[nH]c3c(C#N)cnn3c(=O)c2C(C)C)cc1` came in with an inhibition of 11.8%. Also, the inhibition entry in the assay on A549 [3] and in the assay on A549 [4] was “inactive” in each case.
`CCCCCCN(C)Cc1ccc(-c2[nH]c3c(C#N)cnn3c(=O)c2C(C)C)cc1` returned an IC50 in assay [5] of 25 µM. Moreover, in assay [2], the inhibition is 12.1%. Also, the inhibition entry with A549 [3] and with A549 [4] was “inactive” in each case.
